Results on 1 molecule are retold here after ChEMBL document CHEMBL3808357, “Discovery of N-(3-((1-Isonicotinoylpiperidin-4-yl)oxy)-4-methylphenyl)-3-(trifluoromethyl)benzamide (CHMFL-KIT-110) as a Selective, Potent, and Orally Available Type II c-KIT Kinase Inhibitor for Gastrointestinal Stromal Tumors (GISTs)” (J Med Chem, 2016).

By GI50 is commonly meant the concentration that inhibits growth by half.

Structures are written as SMILES.

Series [1] concerns Mast/stem cell growth factor receptor Kit (Homo sapiens), P10721 [V559D,T670I]. The series is described as follows: Inhibition of Tel-fused cKIT T670I/V559D double mutant (unknown origin) transfected in mouse BAF3 cells assessed as decrease in cell proliferation after 72 hrs by celltiter-glo/CCK8 assay. The series is classed as cell-based. The method in brief:
(§1)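 Stable BaF3 lines made by retroviral transduction with mutagenized TEL-KIT MSCV vectors, puromycin selection 48 h, then gradual IL-3 withdrawal until IL-3-independent; grown in RPMI 1640 with 10% FBS. Cells at 1 to 3 × 10⁴ cells/mL exposed to a concentration series for 72 h; viability read by CellTiter-Glo luminescence or CCK-8 absorbance (450/655 nm); GI50 from triplicate testing.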

Series [2] deals with Mast/stem cell growth factor receptor Kit (Homo sapiens), P10721 [V654A]. The series is described as follows: Inhibition of Tel-fused cKIT V654A mutant (unknown origin) transfected in mouse BAF3 cells assessed as decrease in cell proliferation after 72 hrs by celltiter-glo/CCK8 assay. The series is classed as cell-based. The method, boiled down:
as §1
On the technique in general: In ATP-based viability assays light output follows the ATP content of the culture.

Series [3] is described as follows: Antiproliferative activity against mouse BAF3 cells. Type of series: cell-based.
A short description of series [4]: Antiproliferative activity against human HL60 cells assessed as reduction in cell viability after 72 hrs by celltiter-glo/CCK8 assay. The series is classed as functional. Conditions: HL-60, 72 h. The method, boiled down: (§2)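 Cells were seeded at 1 to 3 × 10⁴ cells/mL with serial compound concentrations and incubated 72 h at 37 °C, 5% CO₂. Viability was read by CellTiter-Glo luminescence or CCK-8 absorbance (450/655 nm). GI50 values are from triplicate testing. GIST-T1 and CHO were grown in DMEM/10% FBS; GIST-882, GIST-48B and MV4-11 in IMDM/10% FBS; other lines in RPMI 1640/10% FBS.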

Series [5] can be described thus: Antiproliferative activity against human BCR-ABL dependent MEG01 cells assessed as reduction in cell viability after 72 hrs by celltiter-glo/CCK8 assay. The series is classed as functional. Conditions: MEG-01, 72 h.
A short description of series [6]: Antiproliferative activity against cKIT dependent human GIST882 cells assessed as reduction in cell viability after 72 hrs by celltiter-glo/CCK8 assay. The conditions noted are these: GIST882, 72 h. Type of series: functional. The method in brief:
as §2

Series [7] can be described thus: Antiproliferative activity against cKIT dependent human GISTT1 cells assessed as reduction in cell viability after 72 hrs by celltiter-glo/CCK8 assay. The series is classed as functional. The conditions noted are these: GISTT1, 72 h. The method in brief: as §2
A short description of series [8]: Antiproliferative activity against CHL cells assessed as reduction in cell viability after 72 hrs by celltiter-glo/CCK8 assay. The series is classed as cell-based, Cricetulus griseus. The conditions noted are these: chinese hamster. The method in brief: as §2
The test system of series [9] is Mast/stem cell growth factor receptor Kit (Homo sapiens), P10721 [V559D]. The series is described as follows: Inhibition of Tel-fused cKIT V559D mutant (unknown origin) transfected in mouse BAF3 cells assessed as decrease in cell proliferation after 72 hrs by celltiter-glo/CCK8 assay. Type of series: cell-based. The method, boiled down: as §1
A short description of series [10]: Antiproliferative activity against human Rec1 cells assessed as reduction in cell viability after 72 hrs by celltiter-glo/CCK8 assay. Type of series: functional. Conditions: Rec1, 72 h. The method, boiled down:
as §2

A short description of series [11]: Antiproliferative activity against CHO cells assessed as reduction in cell viability after 72 hrs by celltiter-glo/CCK8 assay. The series is classed as cell-based, Cricetulus griseus. Conditions: chinese hamster. The method in brief: as §2
Series [12] can be described thus: Antiproliferative activity against human U937 cells assessed as reduction in cell viability after 72 hrs by celltiter-glo/CCK8 assay. The series is classed as functional. The conditions noted are these: U-937, 72 h. The method in brief: as §2
Series [13] is described as follows: Antiproliferative activity against FLT3-ITD dependent human MOLM14 cells assessed as reduction in cell viability after 72 hrs by celltiter-glo/CCK8 assay. Type of series: functional. Conditions: MOLM-14, 72 h. The method in brief: as §2
Series [14] in a line: Antiproliferative activity against BCR-ABL dependent human KU812 cells assessed as reduction in cell viability after 72 hrs by celltiter-glo/CCK8 assay. The series is classed as functional. Conditions: KU812, 72 h. The method, boiled down:
as §2

Series [15] deals with Mast/stem cell growth factor receptor Kit (Homo sapiens) (UniProt P10721). Put plainly: Inhibition of Tel-fused cKIT (unknown origin) transfected in mouse BAF3 cells assessed as decrease in cell proliferation after 72 hrs by celltiter-glo/CCK8 assay. Type of series: cell-based. The method in brief: as §2
The subject of series [16] is Mast/stem cell growth factor receptor Kit (Homo sapiens), P10721 [T670I]. The series is described as follows: Inhibition of Tel-fused cKIT T670I mutant (unknown origin) transfected in mouse BAF3 cells assessed as decrease in cell proliferation after 72 hrs by celltiter-glo/CCK8 assay. The series is classed as cell-based. The method, boiled down: as §1
Series [17] can be described thus: Antiproliferative activity against human GIST48B cells assessed as reduction in cell viability after 72 hrs by celltiter-glo/CCK8 assay. The series is classed as functional. The method in brief: as §2
For the next series, the system named is MV4-11. Put plainly: Antiproliferative activity against FLT3-ITD dependent human MV4-11 cells assessed as reduction in cell viability after 72 hrs by celltiter-glo/CCK8 assay. Type of series: functional. The conditions noted are these: MV4-11, 72 h. The method in brief: as §2
The test system of series [18] is Mast/stem cell growth factor receptor Kit (Homo sapiens), P10721 [D816V]. Put plainly: Inhibition of Tel-fused cKIT D816V mutant (unknown origin) transfected in mouse BAF3 cells assessed as decrease in cell proliferation after 72 hrs by celltiter-glo/CCK8 assay. The series is classed as cell-based. The method, boiled down:
as §1

The subject of the next series is K562. Put plainly: Antiproliferative activity against BCR-ABL dependent human K562 cells assessed as reduction in cell viability after 72 hrs by celltiter-glo/CCK8 assay. The series is classed as functional. Conditions: K562, 72 h. The method in brief:
as §2

Sequence of Mast/stem cell growth factor receptor Kit (Homo sapiens), P10721 [D816V] (P10721 whole entry D816V, the tested form may be a part): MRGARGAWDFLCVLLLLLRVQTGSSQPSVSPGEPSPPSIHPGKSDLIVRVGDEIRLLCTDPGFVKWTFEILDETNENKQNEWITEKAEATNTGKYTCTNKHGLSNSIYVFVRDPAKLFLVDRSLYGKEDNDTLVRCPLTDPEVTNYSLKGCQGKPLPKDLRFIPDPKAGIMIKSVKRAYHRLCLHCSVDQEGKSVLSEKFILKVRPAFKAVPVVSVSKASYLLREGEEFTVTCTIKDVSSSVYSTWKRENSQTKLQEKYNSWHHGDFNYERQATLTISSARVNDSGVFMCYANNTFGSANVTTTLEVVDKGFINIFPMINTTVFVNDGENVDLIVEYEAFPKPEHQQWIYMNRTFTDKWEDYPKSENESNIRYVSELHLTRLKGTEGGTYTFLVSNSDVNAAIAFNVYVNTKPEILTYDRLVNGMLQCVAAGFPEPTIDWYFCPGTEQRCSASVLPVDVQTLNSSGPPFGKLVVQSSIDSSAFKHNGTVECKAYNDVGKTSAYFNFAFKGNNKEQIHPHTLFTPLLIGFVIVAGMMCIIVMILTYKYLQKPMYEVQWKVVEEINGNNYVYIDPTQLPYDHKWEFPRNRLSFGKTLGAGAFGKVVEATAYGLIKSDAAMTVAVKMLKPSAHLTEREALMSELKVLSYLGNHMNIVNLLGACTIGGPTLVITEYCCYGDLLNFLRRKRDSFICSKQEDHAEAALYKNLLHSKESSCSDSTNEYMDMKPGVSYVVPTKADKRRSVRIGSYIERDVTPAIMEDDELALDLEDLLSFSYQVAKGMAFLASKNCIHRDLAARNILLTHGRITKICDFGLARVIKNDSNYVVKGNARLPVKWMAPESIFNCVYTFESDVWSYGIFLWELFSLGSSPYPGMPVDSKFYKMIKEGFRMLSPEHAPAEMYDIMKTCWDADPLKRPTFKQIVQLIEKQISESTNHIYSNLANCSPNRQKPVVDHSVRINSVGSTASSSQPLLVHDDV
Sequence of Mast/stem cell growth factor receptor Kit (Homo sapiens), P10721 [V559D,T670I] (P10721 whole entry V559D/T670I, the tested form may be a part): as the sequence (P10721 whole entry D816V, the tested form may be a part) above, with V559D, T670I, V816D counted along it
Sequence of Mast/stem cell growth factor receptor Kit (Homo sapiens), P10721 [V654A] (P10721 whole entry V654A, the tested form may be a part): as the sequence (P10721 whole entry D816V, the tested form may be a part) above, with V654A, V816D counted along it
Sequence of Mast/stem cell growth factor receptor Kit (Homo sapiens), P10721 [V559D] (P10721 whole entry V559D, the tested form may be a part): as the sequence (P10721 whole entry D816V, the tested form may be a part) above, with V559D, V816D counted along it
Sequence of Mast/stem cell growth factor receptor Kit (Homo sapiens) (P10721 whole entry, the tested form may be a part): as the sequence (P10721 whole entry D816V, the tested form may be a part) above, with V816D counted along it
Sequence of Mast/stem cell growth factor receptor Kit (Homo sapiens), P10721 [T670I] (P10721 whole entry T670I, the tested form may be a part): as the sequence (P10721 whole entry D816V, the tested form may be a part) above, with T670I, V816D counted along it

On to `CCN(CC)CCNC(=O)c1c(C)[nH]c(/C=C2\C(=O)Nc3ccc(F)cc32)c1C` [SUNITINIB], for which the 50% growth inhibitory concentration (GI50) in [1] is 53 nM; in series [2], 20 nM; in series [3], 2780 nM; in series [4] it was 1 nM; in series [5], 1200 nM; in [6], 110 nM. Further, the GI50 worked out at 41 nM in [7]; 9 nM in [9]; 870 nM in series [10]; 1700 nM in series [12]; 5 nM in [13]; 1100 nM in [14]. Besides, the GI50 in series [15] amounted to 78 nM; in [16] it was 2 nM; in [17], 2010 nM; in the series with MV4-11, 1 nM; in [18], 1380 nM; with K562, 1000 nM. Besides, the results for the GI50 at 72 h in [8] and in series [11] were 2480 nM and 2030 nM, respectively.
